Laboratory results from PubChem BioAssay.
Inconclusive results are not listed.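 The calls were made as follows, unless noted: active = RAM network inhibition above 8.4% in each of two replicates, 3 SD over the compound average; inconclusive = above 8.4% inhibition in only one replicate; inactive = 8.4% inhibition or less in each replicate.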

Legend:
[1] = S. cerevisiae growth inhibition in permissive medium (OD615), pilot counter-assay for S. cerevisiae lifespan shortening project, permissive growth control (AID 705;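 active = growth inhibition above 25% in both replicates, a cutoff set 3 SD above the mean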); conditions: OD615, 24 h, at 10 µM, active compounds read high
Outline: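 Timing: 24 h exposure, 30 °C / Material: Saccharomyces cerevisiae strain carrying genetically modified DeaD replicative-lifespan system / Signal: OD at 615 nm / Compound: 10 µM single dose, 0.25% DMSO / Medium: SC raffinose/galactose permissive medium / Evaluation: reduction in yeast growth (OD615)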

[2] = S. cerevisiae growth inhibition in restrictive medium, OD615, pilot screen, restrictive growth control, yeast lifespan reduction project (AID 706;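 active = growth inhibition above a set limit, 3 SD over mean compound inhibition, in both replicates, cut at about 43% in these data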;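 also: modified DeaD lifespan yeast strain shifted to restrictive glucose medium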); conditions: OD615, 48 h, at 10 µM, active compounds read high
Outline: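 System: Engineered S. cerevisiae DeaD strain | Detection: OD615 | Buffer or medium: CSMM-D glucose medium | Doses: 10 µM compound, 0.25% DMSO | Timing: 4 h pre-growth plus 48 h compound exposure, 30 °C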

[3] = doxorubicin toxicity protection in MRP-1 cells – H69AR cells, CellTiter-Glo, duplicate, MRP-1 activator project, pilot screen (AID 807;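 active = viability increase at or above a cutoff of the median across tested compounds plus 3 SD, cut at about 8.5% in these data, passing the limit was not always enough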;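 also: compound pretreatment 18-22 h then 72 h combined with doxorubicin; 0% = doxorubicin alone and 100% = vehicle without doxorubicin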); conditions: H69AR viability with doxorubicin, CellTiter-Glo luminescence; at 10 µM; active compounds read high
[4] = viability of HCT116 without oncogenic beta-catenin – human colon tumor cells, pilot screen (AID 823;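 active = cell viability at or below a set limit in both duplicate runs, the limit being the all-compound median minus 4 SD, cut at about 23% in these data, passing the limit was not always enough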;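 also: 0% = wells killed by 20 µM Hyamine and 100% = untreated DMSO cell wells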); conditions: HCT116 beta-catenin knockout viability, CellTiter-Glo, 60 h; at 10 µM; active compounds read low
[5] = viability of PTEN-null HCT116 cells – cell-based, HCT116 clonal line, CellTiter-Glo, pilot screen (AID 824;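 active = viability at or below 27.92% in each of two runs, the all-compound median minus 4 SD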;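 also: 0% = 20 µM Hyamine control and 100% = vehicle cell control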); conditions: HCT116 PTEN-deleted viability, 60 h, at 10 µM, active compounds read low
[6] = RAM pathway blockade in budding yeast – dse1pr::URA3 reporter, 5-FOA selection, pilot screen (AID 869;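 active = inhibition over a set limit, the all-compound mean plus 3 SD, in both replicate runs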;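 also: 0% = DMSO wells with no growth and 100% = 10 µM 1-NA-PP1 with full growth; RAM network block rescues cells from 5-FOA so hits raise OD615 growth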); conditions: S. cerevisiae dse1pr::URA3 5-FOA growth, OD615, 2 d; at 10 µM; active compounds read high; strain carries analog-sensitive mutant Cbk1 kinase
[7] = RAM signaling pathway blockade in yeast – S. cerevisiae, Pdr1DBD-CYC8 efflux-inhibited sensitized strain, primary screen (AID 1298);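 also: 0% = DMSO untreated cells without growth and 100% = 10 µM 1-NA-PP1 full growth; higher means more yeast growth rescued from 5-FOA killing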; conditions: S. cerevisiae cbk1-as DSE1-URA3 strain, 5-FOA growth OD615, 2 d; at 50 µM; active compounds read high

Cc1cc(N2CCOCC2)cc(C)[n+]1[O-]
inactive: growth inhibition [1] -2.4% | growth inhibition [2] -2.99% | viability increase [3] -1.54% | viability [4] 89.5% | viability [5] 93.2% | inhibition [6] -0.115% | RAM network inhibition [7] 1.76%

O=C(c1ccccc1NS(=O)(=O)c1cccs1)N1CCCC1
inactive: growth inhibition [1] -1.34% | growth inhibition [2] 3.17% | viability increase [3] -0.63% | viability [4] 93.1% | viability [5] 94.1% | inhibition [6] 1.84% | RAM network inhibition [7] 1.28%

COCCNC(=O)CN(c1ccccc1OC)S(C)(=O)=O
inactive: growth inhibition [1] -6.76% | growth inhibition [2] 1.17% | viability increase [3] 0.7% | viability [4] 101% | viability [5] 101% | inhibition [6] 2.75% | RAM network inhibition [7] 0.67%

CCCS(=O)(=O)c1nc(S(=O)(=O)c2ccc(C)cc2)c(NCCCN2CCOCC2)s1
inactive: growth inhibition [1] 0.84% | growth inhibition [2] -0.48% | viability increase [3] -1.8% | viability [4] 91.8% | viability [5] 99.9% | inhibition [6] 0.475% | RAM network inhibition [7] 5.15%

CCOc1ccccc1N1C(=O)CC(Nc2ccc(N3CCOCC3)cc2)C1=O (stereo unspecified)
inactive: growth inhibition [1] -0.205% | growth inhibition [2] 7.53% | viability increase [3] -2.65% | viability [4] 101% | viability [5] 101% | inhibition [6] 1.6% | RAM network inhibition [7] 5.11%

CCOc1ccc(S(=O)(=O)N2CCN(S(=O)(=O)c3ccc(OCC)cc3)C(C)C2)cc1 (stereo unspecified)
inactive: growth inhibition [1] -7.32% | growth inhibition [2] 1.25% | viability increase [3] -5.22% | viability [4] 93% | viability [5] 93.7% | inhibition [6] 1.27% | RAM network inhibition [7] 6.32%

O=C(Cc1cc(=O)[nH]c(=O)[nH]1)NCCN1CCOCC1
inactive: growth inhibition [1] 4.2% | growth inhibition [2] 10.4% | viability increase [3] 1.08% | viability [4] 102% | viability [5] 98.6% | inhibition [6] 0.35% | RAM network inhibition [7] 5.04%

COc1ccc(N2C(=O)C3CCCN3C2c2cccc(OC)c2)cc1 (stereo unspecified)
inactive: growth inhibition [1] 2.15% | growth inhibition [2] -0.935% | viability increase [3] -1.99% | viability [4] 98.9% | viability [5] 104% | inhibition [6] 1.75% | RAM network inhibition [7] -1.67%

CCOC(=O)C1=C(C)NC(=O)NC1c1cn(-c2ccccc2)nc1-c1cccs1 (stereo unspecified)
inactive: growth inhibition [1] -10.2% | growth inhibition [2] -0.16% | viability increase [3] -0.43% | viability [4] 75.2% | viability [5] 72.2% | inhibition [6] 1.46% | RAM network inhibition [7] 3.87%

O=C(Nc1ccc(Br)cc1F)C1CCCN(S(=O)(=O)c2cnc[nH]2)C1 (stereo unspecified)
inactive: growth inhibition [1] 2.29% | growth inhibition [2] -10.9% | viability increase [3] 2.99% | viability [4] 92.2% | viability [5] 98% | inhibition [6] 0.905% | RAM network inhibition [7] 5.06%

CCOC(=O)CN1c2ccccc2NC(=O)CC1C (stereo unspecified)
inactive: growth inhibition [1] -5.11% | growth inhibition [2] -4.52% | viability increase [3] -4.06% | viability [4] 101% | viability [5] 98.9% | inhibition [6] 0.895% | RAM network inhibition [7] -0.43%

COc1ccc(C2CC3CC(c4ccccc4)N2O3)cc1 (stereo unspecified)
inactive: growth inhibition [1] -3.88% | growth inhibition [2] -2.38% | viability increase [3] -1.22% | viability [4] 89.3% | viability [5] 93.5% | inhibition [6] 2.11% | RAM network inhibition [7] 4.21%

CC(C)Oc1ccc(C2CNC(=O)C2)cc1 (stereo unspecified)
inactive: growth inhibition [1] -1.04% | growth inhibition [2] 0.15% | viability increase [3] -0.24% | viability [4] 102% | viability [5] 103% | inhibition [6] 1.04% | RAM network inhibition [7] 0.1%

CC1=C(C(=O)OC(C)C)C(c2cccnc2)n2ncnc2N1 (stereo unspecified)
inactive: growth inhibition [1] -6.7% | growth inhibition [2] -11% | viability increase [3] 0.27% | viability [4] 101% | viability [5] 100% | inhibition [6] 0.07% | RAM network inhibition [7] 5.02%

COc1ccc(C2CC(=O)N3CN(c4ccc(C)c(Cl)c4)CSC3=C2C#N)cc1 (stereo unspecified)
inactive: growth inhibition [1] 5.58% | growth inhibition [2] 21.9% | viability increase [3] -5.36% | viability [4] 90.1% | viability [5] 89.5% | inhibition [6] 0.91% | RAM network inhibition [7] -1.96%

CC(=O)Nc1nnc(SCc2cccc(F)c2)s1
inactive: growth inhibition [1] -1.17% | growth inhibition [2] -1.06% | viability increase [3] -0.12% | viability [4] 108% | viability [5] 104% | inhibition [6] 1.99% | RAM network inhibition [7] 4.84%

CC(C)(C)NC(=O)C1CCCN(S(=O)(=O)c2cccc3cccnc23)C1 (stereo unspecified)
inactive: growth inhibition [1] -5.03% | growth inhibition [2] 3.88% | viability increase [3] -2.62% | viability [4] 103% | viability [5] 96.1% | inhibition [6] 1.6% | RAM network inhibition [7] 0.52%

COc1ccccc1N1CCN(C(=O)CCCCn2c(=O)[nH]c3ccsc3c2=O)CC1
inactive: growth inhibition [1] -4.33% | growth inhibition [2] 7.52% | viability increase [3] -2.84% | viability [4] 94% | viability [5] 88.5% | inhibition [6] 2.13% | RAM network inhibition [7] 5.16%

Cc1ccccc1CNc1nc(N)n(-c2ccccc2)n1
inactive: growth inhibition [1] -0.29% | growth inhibition [2] 2.71% | viability increase [3] -1.74% | viability [4] 104% | viability [5] 98.1% | inhibition [6] 0.48% | RAM network inhibition [7] 4.87%

CCC(=O)c1ccc(OCC(=O)Nc2nn3cnnc3s2)cc1
inactive: growth inhibition [1] -2.54% | growth inhibition [2] 8.22% | viability increase [3] 1% | viability [4] 104% | viability [5] 102% | inhibition [6] 1.27% | RAM network inhibition [7] 6.32%

CCN1CCN(c2cc(C)c3cc(NC(=O)c4cnccn4)ccc3n2)CC1
inactive: growth inhibition [1] -11.2% | growth inhibition [2] 1.29% | viability increase [3] -3.82% | viability [4] 84.5% | viability [5] 89.5% | inhibition [6] -0.02% | RAM network inhibition [7] -0.42%

Cc1cccc(C)c1Nc1nc2ccccc2o1
inactive: growth inhibition [1] -7.32% | growth inhibition [2] 11.5% | viability increase [3] -0.76% | viability [4] 93.3% | viability [5] 94.3% | inhibition [6] 1.97% | RAM network inhibition [7] -0.32%

COc1cccc(NS(=O)(=O)c2cn(C)c(=O)n(C)c2=O)c1
inactive: growth inhibition [1] -11% | growth inhibition [2] -3.64% | viability increase [3] -0.89% | viability [4] 93.7% | viability [5] 92.9% | inhibition [6] 2.42% | RAM network inhibition [7] 0.89%

O=C(O)CN(Cc1ccco1)S(=O)(=O)c1ccccc1
inactive: growth inhibition [1] -15.2% | growth inhibition [2] -13% | viability increase [3] -1.97% | viability [4] 95.7% | viability [5] 98.3% | inhibition [6] 2.67% | RAM network inhibition [7] 2.35%

COc1ccc2c(c1)C(=O)CC(c1ccccc1F)O2 (stereo unspecified)
inactive: growth inhibition [1] -12% | growth inhibition [2] -1.22% | viability increase [3] -3.63% | viability [4] 65.4% | viability [5] 74.3% | inhibition [6] 1.22% | RAM network inhibition [7] 5.83%

COc1ccc(N2CCN(C(=O)C3CCCN(S(=O)(=O)c4cccc5cccnc45)C3)CC2)cc1 (stereo unspecified)
inactive: growth inhibition [1] 7.46% | growth inhibition [2] -2.35% | viability increase [3] -3.75% | viability [4] 69.6% | viability [5] 68.2% | inhibition [6] 0.045% | RAM network inhibition [7] 2.71%

CC(C)CCN(C)C1CCN(C(=O)Nc2c(F)cccc2F)CC1
inactive: growth inhibition [1] 0.53% | growth inhibition [2] -12.6% | viability increase [3] -3.34% | viability [4] 90.6% | viability [5] 91.7% | inhibition [6] 1.56% | RAM network inhibition [7] 0.26%

CCSCCOC(=O)C1=C(C)NC(=O)NC1c1cc(OC)ccc1OC (stereo unspecified)
inactive: growth inhibition [1] -4.26% | growth inhibition [2] 4.14% | viability increase [3] -1.14% | viability [4] 86.9% | viability [5] 90.8% | inhibition [6] 1.79% | RAM network inhibition [7] 2.39%

CC(Oc1ccc(Cl)cc1Cl)C(=O)Nc1ccncc1 (stereo unspecified)
inactive: growth inhibition [1] -13.3% | growth inhibition [2] -9.66% | viability increase [3] -6.03% | viability [4] 54.9% | viability [5] 54.2% | inhibition [6] 1.19% | RAM network inhibition [7] 2.04%

COc1cc(NC(=O)c2onc(C)c2Cl)c(OC)cc1Cl
inactive: growth inhibition [1] -3% | growth inhibition [2] -6.72% | viability increase [3] -5.82% | viability [4] 91.7% | viability [5] 94.5% | inhibition [6] 1.35% | RAM network inhibition [7] 3.23%

CCc1ccc(N2CCN(C(=O)c3ccc(OC)c(OC)c3)CC2)cc1
inactive: growth inhibition [1] -15.2% | growth inhibition [2] -8.32% | viability increase [3] 2.36% | viability [4] 57.3% | viability [5] 79% | inhibition [6] 0.975% | RAM network inhibition [7] 2.51%

CC1=C(C(=O)OCC2CCCO2)C(c2ccncc2)C2=C(CCCC2=O)N1 (stereo unspecified)
inactive: growth inhibition [1] -16.7% | growth inhibition [2] -8.36% | viability increase [3] -1.77% | viability [4] 98.9% | viability [5] 98.1% | inhibition [6] 2.9% | RAM network inhibition [7] 1.82%

CCCn1c(=S)[nH]c2cc(C(=O)NCC3CCCO3)ccc2c1=O (stereo unspecified)
inactive: growth inhibition [1] -1.52% | growth inhibition [2] 7.49% | viability increase [3] 0.21% | viability [4] 104% | viability [5] 86.5% | inhibition [6] 1.96% | RAM network inhibition [7] 2.81%
